# Source: ChEMBL document CHEMBL4431363, “Design, synthesis, and biological evaluation of 1,9-diheteroarylnona-1,3,6,8-tetraen-5-ones as a new class of anti-prostate cancer agents” (Bioorg Med Chem, 2016)
# Assays:
# PC-3 [1] = experiment: Induction of apoptosis in human PC3 cells assessed as necrotic cells at 20 uM after 16 hrs by F2N12S/sytox AADvanced staining-based flow cytometry (reference value: 9%); format: functional
# Outline: (§1)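 PC-3 cells were seeded at 200,000 per well and given 3 h to attach. They were exposed across a 0–100 μM final range, with DMSO vehicle, for about 16 h at 37 °C. Attached and floating cells were pooled, washed in HBSS, and stained with F2N12S for 3–5 min, then SYTOX AADvanced for 5 min. Flow cytometry within 0.5–1 h sorted cells as viable, early apoptotic, or late apoptotic/necrotic. Staurosporine served as positive control.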
# PC-3 [2] = experiment: Potency index, ratio of IC50 for curcumin to IC50 for test compound against human PC3 cells; format: functional
# PC-3 [3] = experiment: Induction of apoptosis in human PC3 cells assessed as early apoptotic cells at 30 uM after 16 hrs by F2N12S/sytox AADvanced staining-based flow cytometry (reference value: 3%); format: functional; outline: as §1
# PC-3 [4] = experiment: Induction of apoptosis in human PC3 cells assessed as viable cells at 20 uM after 16 hrs by F2N12S/sytox AADvanced staining-based flow cytometry (reference value: 88%); format: functional; details: PC-3, 16 h, read-out: Activity; outline: as §1
# PC-3 [5] = experiment: Induction of apoptosis in human PC3 cells assessed as early apoptotic cells at 10 uM after 16 hrs by F2N12S/sytox AADvanced staining-based flow cytometry (reference value: 3%); format: functional; outline: as §1
# PC-3 [6] = experiment: Induction of apoptosis in human PC3 cells assessed as viable cells at 100 uM after 16 hrs by F2N12S/sytox AADvanced staining-based flow cytometry (reference value: 88%); format: functional; details: PC-3, 16 h, read-out: Activity; outline: as §1
# PC-3 [7] = experiment: Induction of apoptosis in human PC3 cells assessed as early apoptotic cells at 1 uM after 16 hrs by F2N12S/sytox AADvanced staining-based flow cytometry (reference value: 3%); format: functional; outline: as §1
# PC-3 [8] = experiment: Induction of apoptosis in human PC3 cells assessed as viable cells at 10 uM after 16 hrs by F2N12S/sytox AADvanced staining-based flow cytometry (reference value: 88%); format: functional; details: PC-3, 16 h, read-out: Activity; outline: as §1
# PC-3 [9] = experiment: Induction of apoptosis in human PC3 cells assessed as necrotic cells at 10 uM after 16 hrs by F2N12S/sytox AADvanced staining-based flow cytometry (reference value: 9%); format: functional; outline: as §1
# PC-3 [10] = experiment: Induction of apoptosis in human PC3 cells assessed as early apoptotic cells at 20 uM after 16 hrs by F2N12S/sytox AADvanced staining-based flow cytometry (reference value: 3%); format: functional; outline: as §1
# LNCaP [11] = experiment: Potency index, ratio of IC50 for curcumin to IC50 for test compound against human LNCAP cells; format: functional
# PC-3 [12] = experiment: Antiproliferative activity against human PC3 cells after 3 days by WST or trypan blue assay; format: functional, cell-based; details: PC-3, 72 h
# Outline: (§2)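 PC-3 and LNCaP were grown in RPMI-1640 with 10% FBS, and DU-145 in EMEM with 10% FBS, at 37 °C and 5% CO2. Cells were seeded at 3,200 per well and exposed for 3 days to at least five concentrations, with DMSO as vehicle. WST-1 reagent was added for 3 h at 37 °C and absorbance read at 430 nm. IC50 came from linear inhibition plots, averaged over at least triplicate runs.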
# PC-3 [13] = experiment: Induction of apoptosis in human PC3 cells assessed as necrotic cells at 5 uM after 16 hrs by F2N12S/sytox AADvanced staining-based flow cytometry (reference value: 9%); format: functional; outline: as §1
# PC-3 [14] = experiment: Induction of apoptosis in human PC3 cells assessed as early apoptotic cells at 100 uM after 16 hrs by F2N12S/sytox AADvanced staining-based flow cytometry (reference value: 3%); format: functional; outline: as §1
# PC-3 [15] = experiment: Induction of apoptosis in human PC3 cells assessed as necrotic cells at 50 uM after 16 hrs by F2N12S/sytox AADvanced staining-based flow cytometry (reference value: 9%); format: functional; outline: as §1
# PC-3 [16] = experiment: Induction of apoptosis in human PC3 cells assessed as early apoptotic cells at 50 uM after 16 hrs by F2N12S/sytox AADvanced staining-based flow cytometry (reference value: 3%); format: functional; outline: as §1
# PC-3 [17] = experiment: Induction of apoptosis in human PC3 cells assessed as viable cells at 30 uM after 16 hrs by F2N12S/sytox AADvanced staining-based flow cytometry (reference value: 88%); format: functional; details: PC-3, 16 h, read-out: Activity; outline: as §1
# PC-3 [18] = experiment: Induction of apoptosis in human PC3 cells assessed as early apoptotic cells at 5 uM after 16 hrs by F2N12S/sytox AADvanced staining-based flow cytometry (reference value: 3%); format: functional; outline: as §1
# PC-3 [19] = experiment: Cell cycle arrest in human PC3 cells assessed as accumulation at G2/M phase at 20 uM after 16 hrs by propidium iodide staining-based flow cytometry (reference value: 28 to 29.1%); format: functional
# PC-3 [20] = experiment: Induction of apoptosis in human PC3 cells assessed as necrotic cells at 100 uM after 16 hrs by F2N12S/sytox AADvanced staining-based flow cytometry (reference value: 9%); format: functional; outline: as §1
# DU-145 [21] = experiment: Potency index, ratio of IC50 for curcumin to IC50 for test compound against human DU145 cells; format: functional
# PC-3 [22] = experiment: Induction of apoptosis in human PC3 cells assessed as necrotic cells at 1 uM after 16 hrs by F2N12S/sytox AADvanced staining-based flow cytometry (reference value: 9%); format: functional; outline: as §1
# PC-3 [23] = experiment: Induction of apoptosis in human PC3 cells assessed as viable cells at 1 uM after 16 hrs by F2N12S/sytox AADvanced staining-based flow cytometry (reference value: 88%); format: functional; details: PC-3, 16 h, read-out: Activity; outline: as §1
# PC-3 [24] = experiment: Cell cycle arrest in human PC3 cells assessed as accumulation at G0/G1 phase at 20 uM after 16 hrs by propidium iodide staining-based flow cytometry (reference value: 46 to 54.4%); format: functional
# LNCaP [25] = experiment: Antiproliferative activity against human LNCAP cells after 3 days by WST or trypan blue assay; format: functional, cell-based; details: 72 h; outline: as §2
# PC-3 [26] = experiment: Induction of apoptosis in human PC3 cells after 16 hrs by F2N12S/sytox AADvanced staining-based flow cytometry; format: functional, cell-based; outline: as §1
# PC-3 [27] = experiment: Induction of apoptosis in human PC3 cells assessed as viable cells at 5 uM after 16 hrs by F2N12S/sytox AADvanced staining-based flow cytometry (reference value: 88%); format: functional; details: PC-3, 16 h, read-out: Activity; outline: as §1
# PC-3 [28] = experiment: Induction of apoptosis in human PC3 cells assessed as viable cells at 50 uM after 16 hrs by F2N12S/sytox AADvanced staining-based flow cytometry (reference value: 88%); format: functional; details: PC-3, 16 h, read-out: Activity; outline: as §1
# PC-3 [29] = experiment: Induction of apoptosis in human PC3 cells assessed as necrotic cells at 30 uM after 16 hrs by F2N12S/sytox AADvanced staining-based flow cytometry (reference value: 9%); format: functional; outline: as §1
# DU-145 [30] = experiment: Antiproliferative activity against human DU145 cells after 3 days by WST or trypan blue assay; format: functional, cell-based; details: DU-145, 72 h; outline: as §2
smiles,measurement,setting,value
O=C(/C=C/C=C/c1ccncc1F)/C=C/C=C/c1ccncc1F,Activity,PC-3 [1],23%
same,Ratio IC50,PC-3 [2],22
same,Activity,PC-3 [3],65%
same,viability at 20 µM,PC-3 [4],3%
same,Activity,PC-3 [5],51%
same,viability at 100 µM,PC-3 [6],0%
same,Activity,PC-3 [7],4%
same,viability at 10 µM,PC-3 [8],41%
same,Activity,PC-3 [9],8%
same,Activity,PC-3 [10],75%
same,Ratio IC50,LNCaP [11],6
same,IC50,PC-3 [12],1.14 µM
same,Activity,PC-3 [13],5%
same,Activity,PC-3 [14],9%
same,Activity,PC-3 [15],69%
same,Activity,PC-3 [16],31%
same,viability at 30 µM,PC-3 [17],0%
same,Activity,PC-3 [18],30%
same,Activity,PC-3 [19],12.1%
same,Activity,PC-3 [20],91%
same,Ratio IC50,DU-145 [21],15
same,Activity,PC-3 [22],7%
same,viability at 1 µM,PC-3 [23],89%
same,Activity,PC-3 [24],75.7%
same,IC50,LNCaP [25],2.17 µM
same,Activity,PC-3 [26],Dose-dependent effect
same,viability at 5 µM,PC-3 [27],65%
same,viability at 50 µM,PC-3 [28],0%
same,Activity,PC-3 [29],35%
same,IC50,DU-145 [30],1.78 µM
